B1: tRNA (parent)
chain: GUUCCGUUGGCGUAAUGGUAACGCGUCUCCCUCCUAAGGAGAAGACUGCGGGUUCGAGUCCCGUACGGAACG

Drawing on the RNAGym collection of RNA variant scans (doi:10.1126/science.aae0568), this text covers yeast fitness for 167 variants.

Fewer inactive variants are shown than the library holds. Where only a bound is given, the exact number is not on record here.

Variants of B1 are the subject of this series. Description: yeast fitness relative to wild type (ratio to wild type); higher = fitter; tRNA-Arg(CCU), competitive growth, 37 C, YPD. The method in brief:
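A pool of Saccharomyces cerevisiae strains, each with a tRNA-Arg(CCU) gene variant at the native genomic locus, was competed in YPD at 37°C for 24 hours across six parallel replicates. The variants had been chemically synthesised at a 3% per-site mutation rate over 69 sites, and gene amplicons before and after competition were read by 100-nucleotide paired-end sequencing. Darwinian fitness relative to wild type rested on changes in genotype frequencies. Genotypes required ≥ 100 starting reads, and estimates < 0.5 were set to 0.5.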
For the variant C27U C33G A43G A45C, the yeast fitness was 0.634. For U26C C66A, the yeast fitness was 0.631. For the variant G12A U13C U26C G51A, the yeast fitness is not above 0.5.

As for G50U G68C, the yeast fitness is 0.804. As for C24G U26A A65C, the yeast fitness was not above 0.5.

With A45G A57C, the yeast fitness was 0.668. The result for U7C G23C G52A reads 0.591. Regarding C29U C55G G68C, the yeast fitness is not above 0.5.

Regarding C24G A36C A57C A69U A70C, the yeast fitness is not above 0.5. Consider U19C C24U A70U, for which the yeast fitness was 0.849. Under A36G A69G stands 0.932. For G6C C24U G67C, the yeast fitness is 0.537.

For the variant C4G A15U C55A, the yeast fitness is not above 0.5. Consider C5G U7G C33G A70U, for which the yeast fitness is not above 0.5. In the case of C49A G56C G58C, the yeast fitness was not above 0.5. In the case of U13A C46G G63C C66A, the yeast fitness was not above 0.5. As to C49A C61U C62A G67C, the yeast fitness is not above 0.5. As to C27G G63C, the yeast fitness was found to be 0.582.

On to U2C U28A G52A, for which the yeast fitness was not above 0.5. Turning to U19G A21U C29G, the yeast fitness amounted to 0.62.

Turning to A20U C31G C55G A57U, the yeast fitness was not above 0.5. For C4G C11U U19A U32A A37U, the yeast fitness is not above 0.5.

For the variant U7A C22A C31G U32G A42G G52A C62A, the yeast fitness was not above 0.5. For A15C U19C A65C, the yeast fitness worked out at 0.628. Under C24U A36C A45C C55U A70U stands not above 0.5. U8A A15G C27A: the yeast fitness was 0.549. As for C24G C34U U35A A65U, the yeast fitness was 0.578. Take A14C C60G A70U: the yeast fitness is not above 0.5.

With G10C G63A, the yeast fitness was found to be 0.59. For C4U U7A C30G C34G A40C A65U, the yeast fitness is not above 0.5. Take U16A G56A: the yeast fitness was determined as 0.875. For the variant C11A C49A, the yeast fitness was not above 0.5. Take A20G A36G: the yeast fitness was determined as 1.01. Under C24U G68U stands 0.892. As for U7A A14G C31U G39C A40C A45U U47C G68C, the yeast fitness was not above 0.5. For U19G A20U U53A G56A A65U, the yeast fitness was not above 0.5. On to C22G, for which the yeast fitness amounted to 0.988. For C5G C55U, the yeast fitness worked out at 0.791. For the variant A20U U32C A43G, the yeast fitness is 0.659.

Regarding A42U U59C U64A, the yeast fitness was not above 0.5. Under C34G G52C A70U stands 0.542; under U2G C31U U54G, not above 0.5; under C4A A20U C66U, not above 0.5. Regarding U16G U32C, the yeast fitness came to 0.915. Under A21C C27G G39C stands not above 0.5; under C4U G12C C29U C31U U54G A65U G67A, not above 0.5; under C22G C49U C61A, 0.69. Consider A15U C22G C27U A36C G39C G48C G63U A70U, for which the yeast fitness is not above 0.5. Regarding U8A A15U C27G A36G A70C, the yeast fitness is not above 0.5. Consider U8A G10C C11U C24U A42C U47C, for which the yeast fitness turned out to be 0.777. For the variant G56C A70U, the yeast fitness was 0.83. As for U2A G41C U59A C61A C66U G68C, the yeast fitness is not above 0.5. Under A42U G48A stands 0.895; under U7A G17A A45C U47A G50A, not above 0.5; under U3C C31U U54A, 0.583. Turning to A21U C29G G63A, the yeast fitness worked out at 0.618. Take U53A C66U: the yeast fitness worked out at 0.709. With U2C C61U A65G, the yeast fitness is 0.711.

Regarding C11G A36C G56A A70U, the yeast fitness is not above 0.5. Consider C27G A37G, for which the yeast fitness was 0.678. With C22G A37C A42G, the yeast fitness was not above 0.5. In the case of G10C A36G G41A, the yeast fitness is not above 0.5. Under C49A A70G stands 0.675; under C5U U7A C30A G58C, 0.543; under U8G A43C G51A, not above 0.5. With C4U U47A U54C C61A, the yeast fitness was not above 0.5. Consider A40G C46A C61U G67A, for which the yeast fitness is not above 0.5. Consider C31G A36C G68A A70C, for which the yeast fitness is not above 0.5. Under C5A U19A G38C stands not above 0.5; under G41U C46A A70U, 0.632; under C11G U26A C30U G48A U54A C55G A65U, 0.664. On to U7C G41A A42C G50C G67U, for which the yeast fitness was not above 0.5. On to C5G G18A C55A, for which the yeast fitness was not above 0.5. As to U2C C24U A70C, the yeast fitness is 0.708. On to G12A G25A C27U, for which the yeast fitness amounted to 0.596.

As to U64A C66G, the yeast fitness was 0.7. With C31G U53C U54G, the yeast fitness is not above 0.5.

For C27G G41A A57G, the yeast fitness is 0.746. As for U19A G44A A69C, the yeast fitness amounted to 0.685. As to C27U G48A C49U G67A, the yeast fitness was 0.674. The result for G17C C33A C55A reads 0.672; that for U2G U26C, 0.918. With U13A C31G C46G A69C, the yeast fitness is not above 0.5. In the case of C4G G12U A14C A57G, the yeast fitness was not above 0.5.

Consider G23A C62U A69U, for which the yeast fitness came to 0.642. Take C4G C29G A37U C49A G58C: the yeast fitness is 0.502. In the case of C11G A42U, the yeast fitness stood at 0.608. As for C29G C30U G41C C66G G68A, the yeast fitness was not above 0.5.

On to U2A U3G C29G C30G C46G, for which the yeast fitness is 0.612. Take C27G C30U C46A: the yeast fitness came out at 0.655. As to C4G U7A G9A C11U C30G, the yeast fitness was found to be 0.545. As to G9A U28G A40C A42G, the yeast fitness was found to be 0.76.

On to U7A C11G C60A, for which the yeast fitness was not above 0.5. The result for C5G G50A A65G reads 0.587; that for U32C U54C, 0.687; that for C27G A65U C66G, not above 0.5. The result for C4U G9A C22G A42U G68C reads not above 0.5; that for G9C A21U C27U G44A C66U, 0.602; that for U7G A20G C60U C61G, not above 0.5. For G17C G18C U19G C24G, the yeast fitness was not above 0.5. For the variant U19A C30G A36G A57U A65U, the yeast fitness is not above 0.5. Take A14G C27G C62U: the yeast fitness is not above 0.5.

As for G38A A43G C46U C49U, the yeast fitness worked out at 0.611. For A21U U28A A40U A45U, the yeast fitness came to 0.878. For the variant C4U C24G U26A U28G, the yeast fitness amounted to 0.539. With U2G G6A C27U A36U C60G, the yeast fitness stood at 0.526. The result for C33U A65U reads 0.816. With U3C G17A C30G C61G, the yeast fitness is not above 0.5. As for U2C C11U A21C U26C C49U A57U, the yeast fitness was not above 0.5. Turning to A20U C62U A69C, the yeast fitness was 0.686. On to C31A A40U A42G, for which the yeast fitness was 0.606. For C22G C46A, the yeast fitness was 1.03. Turning to U8C A15C C31A, the yeast fitness is not above 0.5.

On to C5A C11A C34A A40U, for which the yeast fitness worked out at 0.696. Turning to U8C C29A A65C C66G, the yeast fitness was not above 0.5. On to A15C C31G C55A C66U, for which the yeast fitness is not above 0.5. Under A20G C34G G41C stands not above 0.5. C11U A15U: the yeast fitness came out at 0.757. With U16C U19A C29U, the yeast fitness was determined as 0.615. A37C U47G: the yeast fitness stood at 0.573. Under C11G A21U C24U U64A A65G G67U stands 0.573. Under U2C G9U C61G stands not above 0.5. As for A36G A43U U47G U53G, the yeast fitness is not above 0.5. The result for C27U U35A U59C reads not above 0.5. Under A14C A42U C55G stands not above 0.5. For A20C C31A C34G A57G A65U, the yeast fitness was not above 0.5. Regarding C5G G50A, the yeast fitness turned out to be 0.835. Turning to C4U U16A A20U U35C G39C A42C G48A, the yeast fitness came out at 0.582.

With G6A G10C, the yeast fitness amounted to 0.725. For the variant C33U U35C, the yeast fitness is 0.579.

As for A43G C55U C66G, the yeast fitness was 0.626.

A21G C49A G56A: the yeast fitness came out at 0.533. With G6A U13A A14G A42U G48C G67C, the yeast fitness is not above 0.5. The result for U3G U26A A70C reads 1.27.

U2C G12A G18C C33U: the yeast fitness came to 0.561. With A43G G58C C62U, the yeast fitness was determined as 0.537. The result for A15C C27U C31A reads not above 0.5.

Take G9C C31G A69G: the yeast fitness was not above 0.5. As to C5U A21U C30G C66A, the yeast fitness came out at 0.552. Under G9U U16A A36C A37G G56C stands not above 0.5.

On to G10C C34U G39U A40C, for which the yeast fitness was not above 0.5.

In the case of A43U G50A A57G, the yeast fitness was not above 0.5.

Take G10A G48A C55A: the yeast fitness was not above 0.5. Consider C11G A36C G68C, for which the yeast fitness was not above 0.5. The result for G25U A65U reads 1.02; that for C4U G10C C30A G50A, not above 0.5; that for U32C C49A, 0.692.

For G17A A20G G41A, the yeast fitness came to 0.593. For the variant U2A C5U A65U A69U, the yeast fitness amounted to 0.614. The result for U8A C24G G41C A65G reads not above 0.5. For the variant C34G A37C G56A, the yeast fitness is 0.527. For A40G G52A G56U, the yeast fitness was not above 0.5.

For C24G G39A, the yeast fitness worked out at 0.643.

For the variant A40U A65G A70U, the yeast fitness amounted to 0.591. For the variant A20G G38A, the yeast fitness amounted to 0.912. For the variant U28A A42G C60U, the yeast fitness was not above 0.5. Under U8C C22G C49U U64C stands 0.679. G6C U53A C60A: the yeast fitness is not above 0.5.

On to A20C A70U, for which the yeast fitness worked out at 1.12.

Regarding C11A A70C, the yeast fitness was 0.593. Under C4G A14U U32C A45U C49G U64C stands not above 0.5; under A57G U59C, 0.864; under U7A A14G A65C, 0.662. Under G17C A37U A42U C49G G51A C61U stands not above 0.5; under C5A U35C G44A G48C C55A, not above 0.5; under G12A G48A A57G G68C, 0.569. The result for C46G A65G reads 0.897.
